≈ marks a conversion by molar mass, not a printed value. Calls of active or inactive are those of the source. The calls are words filed in the database; no cut-off is given here.
Tests used:
[1] = tested on: Plasmodium berghei; test: Antiplasmodial activity against Plasmodium berghei infected in female Swiss Webster mouse model assessed as survival at 10 mg/kg, po administered once daily for 2 days and measured upto 30 days; type: functional; details: time 30 day
Summary of the method: (§1)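 Female Swiss Webster mice (~20 g) infected ip with 10^6 P. berghei-infected erythrocytes from a donor mouse. Dosing by oral gavage once daily for 1–2 days starting 1 h post-inoculation, in 10% DMSO/50% PEG400/40% of 20% HP-β-CD in water. Five mice per arm. Daily Giemsa smears from day 7, counting infected cells per 1000 erythrocytes. Body weight tracked. Euthanasia at >50% parasitemia or >15% weight loss. Followed to day 30; cure means no parasitemia at day 30. Survival reported as the day of the longest-surviving mouse.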

[2] = Solubility of the compound in PBS buffer at pH 7.4; type: physicochemical
[3] = Metabolic stability in human liver microsomes assessed as intrinsic clearance; type: ADME, Microsome; details: for microsomal CLint: liver microsomes, read-out: CLH; for microsomal intrinsic clearance: microsomes
[4] = Toxicity in female Swiss Webster mouse infected with Plasmodium berghei assessed as drug tolerance at 20 mg/kg, […]; type: organism-based; details: in vivo, po
[5] = tested on: Plasmodium berghei; test: Antiplasmodial activity against Plasmodium berghei infected in female Swiss Webster mouse model assessed as survival at 20 mg/kg, po administered once daily for 1 day
[6] = Toxicity in female Swiss Webster mouse infected with Plasmodium berghei assessed as drug tolerance at 10 mg/kg, po administered once daily for 2 days and measured upto 30 days; type: organism-based; details: in vivo, 720 h, time 30 day; summary of the method: as §1
[7] = tested on: Plasmodium berghei; test: Antiplasmodial activity against Plasmodium berghei infected in female Swiss Webster mouse model assessed as cure rate at 40 mg/kg, po measured upto 30 days relative to control; type: functional; details: time <= 30 day
[8] = Toxicity in female Swiss Webster mouse infected with Plasmodium berghei assessed as drug tolerance at 4 mg/kg, po administered once daily for 2 days and measured upto 30 days; type: organism-based; details: in vivo, 720 h, time 30 day; summary of the method: as §1
[9] = tested on: Plasmodium berghei; test: Antiplasmodial activity against Plasmodium berghei infected in female Swiss Webster mouse model assessed as survival at 50 mg/kg, […]; type: functional; details: route po; summary of the method: as §1
[10] = tested on: Plasmodium berghei; test: Antiplasmodial activity against Plasmodium berghei infected in female Swiss Webster mouse model assessed as survival at 4 mg/kg, po administered once daily for 2 days and measured upto 30 days; type: functional; details: time 30 day; summary of the method: as §1
[11] = Toxicity in female Swiss Webster mouse infected with Plasmodium berghei assessed as drug tolerance at 50 mg/kg, […]; type: organism-based; details: in vivo, po; summary of the method: as §1
[12] = Solubility of the compound in PBS buffer at pH 7.4 at 2 mg/ml incubated for 5 to 6 hrs by LC-MS analysis; type: physicochemical; details: time 5-6 hrs
[13] = tested on: Plasmodium berghei; test: Antiplasmodial activity against Plasmodium berghei infected in female Swiss Webster mouse model assessed as reduction in parasitemia at 20 mg/kg, po administered as a single dose and monitored for 30 days by giemsa staining based microscopic analysis; details: time 30.0 day
[14] = Oral bioavailability in rat at 17.4 mg/kg by LC-MS analysis; type: ADME, organism-based; details: in vivo
[15] = tested on: Plasmodium berghei; test: Antiplasmodial activity Plasmodium berghei ANKA infected in female NMRI mouse model assessed as cure rate at 10 mg/kg, po administered as three consecutive dose daily for 24 to 72 hrs post infection by giemsa staining based microscopy analysis relative to control; type: functional; details: time 24-72 hrs
[16] = tested on: Plasmodium berghei; test: Antiplasmodial activity against Plasmodium berghei infected in female Swiss Webster mouse model assessed as survival at 20 mg/kg, po […]; type: functional; summary of the method: as §1
[17] = Volume of distribution at steady state in male CD1 mouse at 3 mg/kg, iv measured upto 24 hrs; type: ADME, organism-based; details: in vivo
Summary of the method: (§2)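 Male CD1 mice, n = 3 per group, dosed IV at 3 mg/kg or PO at 10 mg/kg in 10% DMSO/50% PEG400/40% of 20% HP-β-CD in water. Samples below the limit of quantitation excluded from parameters and mean concentrations.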

[18] = Half life in male CD1 mouse at 10 mg/kg, po measured upto 24 hrs; type: ADME, organism-based; details: in vivo
[19] = Oral bioavailability in male CD1 mouse at 10 mg/kg measured upto 24 hrs; type: ADME, organism-based; details: in vivo; summary of the method: as §2
[20] = AUClast in male CD1 mouse at 10 mg/kg, po measured upto 24 hrs; type: ADME, organism-based; details: in vivo; summary of the method: as §2
[21] = Clearance in male CD1 mouse at 3 mg/kg, iv measured upto 24 hrs; type: ADME, organism-based; details: in vivo; summary of the method: as §2
[22] = tested on: Plasmodium falciparum; test: Antiplasmodial activity against Plasmodium falciparum W2 infected in human erythrocytes assessed as inhibition of parasitic growth incubated for 72 hrs by YOYO-1 staining based FACScalibur flow cytometry analysis; type: functional, organism-based; details: W2, Erythrocyte
Summary of the method: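 P. falciparum W2 grown at 2% hematocrit in RPMI 1640 with 0.5% AlbuMAX II, 0.1 mM hypoxanthine and 25 mM HEPES pH 7.4, at 37 °C under 5% O2/5% CO2/90% N2. Twelve concentrations (3-fold steps, 10 μM to 0.06 nM) or DMSO, 72 h. Cells fixed in 2% formaldehyde, permeabilized, stained with 25 nM YOYO-1 (≥24 h, 4 °C). Parasitemia by flow cytometry on 5 × 10^4 cells. IC50 from 3 replicates.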

[23] = tested on: Plasmodium berghei; test: Antiplasmodial activity against Plasmodium berghei infected in female Swiss Webster mouse model assessed as reduction in parasitemia at 20 mg/kg, po administered once daily for 2 days and measured upto 30 days by giemsa staining based microscopic analysis; type: functional, organism-based; details: time 30.0 day; summary of the method: as §1

Molecule	Survival [1] [days]	solubility kinetic [2] [µM]	Activity [6]	microsomal intrinsic clearance [3] [µL/min/mg]	also measured
NC1CCN(C(=O)O[C@H]2CCC[C@@]3(C2)OOC2(O3)C3CC4CC(C3)CC2C4)CC1 (stereo partly drawn)	11	118 (≈ 48 µg/mL)	Non-Toxic		microsomal CLint [3]: 11.8 µL/min/mg; Activity [4]: Non-Toxic; Survival [5]: 9 days
NCC1CCN(C(=O)O[C@@H]2CCC[C@]3(C2)OOC2(O3)C3CC4CC(C3)CC2C4)CC1 (stereo partly drawn)					Activity [7]: 20%
NC1CCN(C(=O)O[C@@H]2CCC[C@]3(C2)OOC2(O3)C3CC4CC(C3)CC2C4)CC1 (stereo partly drawn)	12	145 (≈ 58.9 µg/mL)	Non-Toxic		Activity [8]: Non-Toxic; Survival [9]: 12 days; Activity [7]: 20%; Activity [4]: Non-Toxic; Survival [5]: 11 days; Survival [10]: 11 days; Activity [11]: Non-Toxic
NC1CN(C(=O)O[C@H]2CCC[C@@]3(C2)OOC2(O3)C3CC4CC(C3)CC2C4)C1 (stereo partly drawn)		101 (≈ 38.2 µg/mL)		< 11.6	Activity [4]: Non-Toxic; Survival [5]: 5 days
c1cc([C@H]2CC[C@]3(CC2)OO[C@]2(O3)C3CC4CC(C3)CC2C4)ccc1OCCN1CCOCC1					solubility [12]: 0.181 µM (≈ 0.085 µg/mL); Activity [13]: Active; Survival [5]: 30 days
O=C(NCC1(O)COC1)O[C@@H]1CCC[C@]2(C1)OOC1(O2)C2CC3CC(C2)CC1C3 (stereo partly drawn)	6		Non-Toxic	76.2	
CC(C)(N)CNC(=O)C[C@H]1CC[C@]2(CC1)OO[C@]1(O2)C2CC3CC(C2)CC1C3	14		Non-Toxic		solubility [12]: 504 µM (≈ 198 µg/mL); bioavailability [14]: 35%; microsomal CLint [3]: < 7 µL/min/mg; Activity [7]: 100%; Activity [15]: 67%
(S,S)-dispiro[adamantane-2,3'-[1,2,4]trioxolane-5',1''-cyclohexan]-3''-yl-piperidine-1-carboxylate					Survival [16]: 7 days
NC1(CNC(=O)O[C@H]2CCC[C@@]3(C2)OOC2(O3)C3CC4CC(C3)CC2C4)CCC1 (stereo partly drawn)	13	162 (≈ 65.9 µg/mL)		24.9	
NCCC1CCN(C(=O)O[C@@H]2CCC[C@]3(C2)OOC2(O3)C3CC4CC(C3)CC2C4)CC1 (stereo partly drawn)					Activity [7]: 20%
O=C(O[C@@H]1CCC[C@]2(C1)OOC1(O2)C2CC3CC(C2)CC1C3)N1CC(O)(C(F)(F)F)C1 (stereo partly drawn)	9	24.8 (≈ 11.1 µg/mL)	Non-Toxic	234	
NC1(CNC(=O)O[C@@H]2CCC[C@]3(C2)OOC2(O3)C3CC4CC(C3)CC2C4)CCCC1 (stereo partly drawn)	11	162 (≈ 68.1 µg/mL)	Non-Toxic	29.9	
NC1(CNC(=O)O[C@H]2CCC[C@@]3(C2)OOC2(O3)C3CC4CC(C3)CC2C4)CC1 (stereo partly drawn)	11	143 (≈ 56.1 µg/mL)	Non-Toxic	37.4	Activity [4]: Non-Toxic; Survival [5]: 11 days
NC1(CNC(=O)O[C@H]2CCC[C@@]3(C2)OOC2(O3)C3CC4CC(C3)CC2C4)COC1 (stereo partly drawn)	9	87.7 (≈ 35.8 µg/mL)	Non-Toxic	135	
CC1(O)CN(C(=O)O[C@H]2CCC[C@@]3(C2)OOC2(O3)C3CC4CC(C3)CC2C4)C1 (stereo partly drawn)	4	137 (≈ 53.9 µg/mL)	Non-Toxic		
CC(C)(N)CNC(=O)O[C@@H]1CCC[C@]2(C1)OOC1(O2)C2CC3CC(C2)CC1C3 (stereo partly drawn)					Vdss [17]: 2.79 L/kg; t1/2 [18]: 2.09 h; F [19]: 39.3%; microsomal CLint [3]: 12.8 µL/min/mg; Activity [4]: Non-Toxic; Survival [5]: 12 days; AUClast [20]: 555 ng·h/mL; CL [21]: 108 mL/min/kg
N=S(=O)(CCNC(=O)O[C@H]1CCC[C@@]2(C1)OOC1(O2)C2CC3CC(C2)CC1C3)C1CC1 (stereo partly drawn)	6	234 (≈ 106 µg/mL)	Non-Toxic	450	
NC1(CNC(=O)O[C@H]2CCC[C@@]3(C2)OOC2(O3)C3CC4CC(C3)CC2C4)CCCC1 (stereo partly drawn)	14	13.4 (≈ 5.64 µg/mL)	Non-Toxic	25.3	
NC1(CNC(=O)O[C@@H]2CCC[C@]3(C2)OOC2(O3)C3CC4CC(C3)CC2C4)CC1 (stereo partly drawn)					EC50 [22]: 1.5 nM; microsomal CLint [3]: 41.7 µL/min/mg
CC(C)(N)CNC(=O)O[C@H]1CCC[C@@]2(C1)OOC1(O2)C2CC3CC(C2)CC1C3 (stereo partly drawn)	30	174 (≈ 68.6 µg/mL)	Non-Toxic		Vdss [17]: 2.5 L/kg; t1/2 [18]: 1.44 h; F [19]: 38.9%; Activity [23]: Active; microsomal CLint [3]: < 11.5 µL/min/mg; Activity [4]: Non-Toxic; Survival [5]: 20 days; AUClast [20]: 818 ng·h/mL; CL [21]: 77 mL/min/kg
N[C@@H]1CCN(C(=O)O[C@@H]2CCC[C@]3(C2)OOC2(O3)C3CC4CC(C3)CC2C4)C1 (stereo partly drawn)		167 (≈ 65.5 µg/mL)		45.8	Activity [7]: 20%
CC1(O)CN(C(=O)O[C@@H]2CCC[C@]3(C2)OOC2(O3)C3CC4CC(C3)CC2C4)C1 (stereo partly drawn)	7	71.4 (≈ 28.1 µg/mL)	Non-Toxic		
O=C(NCC1(O)COC1)O[C@H]1CCC[C@@]2(C1)OOC1(O2)C2CC3CC(C2)CC1C3 (stereo partly drawn)	6	112 (≈ 45.9 µg/mL)	Non-Toxic	333	
NC1(CNC(=O)O[C@@H]2CCC[C@]3(C2)OOC2(O3)C3CC4CC(C3)CC2C4)CCC1 (stereo partly drawn)	13	142 (≈ 57.7 µg/mL)	Non-Toxic	37.4	
CCC1(O)CN(C(=O)O[C@@H]2CCC[C@]3(C2)OOC2(O3)C3CC4CC(C3)CC2C4)C1 (stereo partly drawn)		58.7 (≈ 23.9 µg/mL)		480	
NCCNC(=O)O[C@H]1CCC[C@@]2(C1)OOC1(O2)C2CC3CC(C2)CC1C3 (stereo partly drawn)	30	144 (≈ 52.8 µg/mL)	Non-Toxic	23.1	Vdss [17]: 2.33 L/kg; t1/2 [18]: 1.66 h; F [19]: 43.1%; Activity [23]: Active; AUClast [20]: 1038 ng·h/mL; CL [21]: 66 mL/min/kg
C[S+]([O-])C1CN(C(=O)O[C@@H]2CCC[C@]3(C2)OOC2(O3)C3CC4CC(C3)CC2C4)C1 (stereo partly drawn)		138 (≈ 58.7 µg/mL)		516	
NC1(CNC(=O)O[C@@H]2CCC[C@]3(C2)OOC2(O3)C3CC4CC(C3)CC2C4)COC1 (stereo partly drawn)	8	122 (≈ 49.8 µg/mL)	Non-Toxic	23.4	Activity [4]: Non-Toxic; Survival [5]: 7 days
N[C@@H]1CCCN(C(=O)O[C@@H]2CCC[C@]3(C2)OOC2(O3)C3CC4CC(C3)CC2C4)C1 (stereo partly drawn)	12	74.9 (≈ 30.4 µg/mL)	Non-Toxic	43.7	
